In the library only some 1.9% were active in any assay of this set; here they are far more common.
M4 PAM: CHRM4 positive allosteric modulation; AID 624126; 360,000 compounds, 0.4% hits; P08173; CHO-K1 hM4/Gqi5, Fluo-8 calcium fluorescence, ACh EC20; 0% = ACh EC20, 100% = maximal ACh; activation, % at 3 µM;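 active = activation above its plate's cutoff, the mean activation of sample wells plus 3 SD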
M5 ag: CHRM5 agonism in calcium assay; CHO-K1 hM5 cells, Fluo-8 calcium fluorescence; 0% DMSO wells, 100% maximal acetylcholine response; activation, % at 3 µM; P08912; 360,000 compounds, 0.19% hits;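 active = activation above the run's mean over test compounds plus 3 SD, cut at about 23% in these data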;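 also: signal is peak over basal fluorescence ratio across the kinetic read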
Target sequence (P08912 whole entry, looked up): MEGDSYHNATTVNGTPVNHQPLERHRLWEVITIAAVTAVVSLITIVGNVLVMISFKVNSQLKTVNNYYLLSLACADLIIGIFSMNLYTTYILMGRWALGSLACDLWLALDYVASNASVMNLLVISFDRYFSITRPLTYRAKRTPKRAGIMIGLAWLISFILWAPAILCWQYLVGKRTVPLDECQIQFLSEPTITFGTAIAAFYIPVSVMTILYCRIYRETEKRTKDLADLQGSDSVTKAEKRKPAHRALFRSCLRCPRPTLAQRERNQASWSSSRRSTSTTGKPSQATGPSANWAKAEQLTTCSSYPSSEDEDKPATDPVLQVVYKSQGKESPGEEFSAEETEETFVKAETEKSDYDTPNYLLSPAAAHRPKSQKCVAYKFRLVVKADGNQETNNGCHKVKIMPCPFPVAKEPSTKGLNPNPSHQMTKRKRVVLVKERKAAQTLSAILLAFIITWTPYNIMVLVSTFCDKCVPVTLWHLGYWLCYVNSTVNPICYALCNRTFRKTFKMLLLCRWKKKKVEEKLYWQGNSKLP
CHRM4 antagonist: antagonists of human muscarinic M4 receptor (CHRM4); P08173; CHO-hM4 cells, ACh EC80, Fluo-8 calcium fluorescence; inhibition, % at 3 µM; 360,000 compounds, 0.73% hits; AID 624125;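 active = inhibition above its plate's cutoff, the mean inhibition of sample wells plus 3 SD, cut at about 27% in these data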;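 also: 0% = acetylcholine EC80 with DMSO and 100% = DMSO without agonist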
M5 antag: antagonists of human muscarinic M5 receptor (CHRM5) | P08912 | CHO-hM5 cells, Fluo-8 calcium fluorescence, ACh EC80 | inhibition, % at 3 µM | 360,000 compounds, 0.59% hits;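 active = inhibition above a per-plate cutoff, the mean of that plate's test compounds plus 3 SD, cut at about 27% in these data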;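 also: 0% = acetylcholine EC80 with DMSO and 100% = DMSO without agonist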
CHRM5 PAM: CHRM5 positive allosteric modulation; P08912; CHO-K1 hM5, Fluo-8 calcium, ACh EC20 PAM; 0% = ACh EC20, 100% = ACh EC100; activation, % at 3 µM; 360,000 compounds, 0.3% hits; AID 624038;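 active = activation above the run cutoff, the mean activation of all test compounds plus 3 SD, cut at about 18% in these data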
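Assay system: CHO-K1 hM5 cells / Incubation: Fluo-8 loading 80 min at 37 °C plus 30 min room temperature / Technique: Fluo-8 calcium dye fluorescence, kinetic read / Repeats: single replicate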
M4 ag: agonists of human muscarinic M4 receptor (CHRM4) | P08173 | CHO-K1 hM4/Gqi5, Fluo-8 calcium fluorescence; vehicle 0%, full acetylcholine response 100% | activation, % at 3 µM | 360,000 compounds, 0.14% hits | AID 624127;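 active = activation above the run mean over all test wells plus 3 SD, cut at about 32% in these data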;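 also: peak over basal fluorescence ratio per well then scaled between controls; 0% = DMSO wells and 100% = acetylcholine at EC100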
* marks the source's active call; other numbers are inactive results; ! = not confirmed by another sample.

SMILES	M4 PAM	M5 ag	CHRM4 antagonist	M5 antag	CHRM5 PAM	M4 ag
O=C(Nc1nc(-c2ccccc2)c(-c2ccccc2)o1)c1ccc(F)cc1	3.3	-1.1	-2.6	9.2	34.1*	1.8
CCNC(=S)NC1CC2CCCC(C1)N2CCc1ccccc1 (stereo not given)	-15.0	-23.3	37.5*	69.2*	-33.9	0.5
OC(CCN1CCOCC1)(c1ccc(Cl)cc1)C1CCCCC1 (stereo not given)	-14.5	-11.2	39.2*	29.2*	-34.4	-1.3
COc1cccc(C(=O)Nc2nc(-c3ccccc3)c(-c3ccccc3)o2)c1	-0.5	-0.4	-6.3	1.5	-2.3	-0.3
COc1cccc(CNC(=O)[C@@H]2CCCN2C(=O)[C@H]2CCCCN2C(=O)OC(C)(C)C)c1	8.2	-2.0	-24.2	-1.4	-4.2	0.4
COc1ccc(C(=O)N2CCC2(C)C(=O)O)cc1C(F)(F)F (stereo not given)	3.5	2.3	-18.3	-0.3	-2.4	0.9
O=c1[nH]c(C2CCN(S(=O)(=O)c3ccccc3F)CC2)nc2c1nnn2Cc1ccc2c(c1)OCCO2	6.0	-0.5	-14.4	-16.4	13.3	1.3
CC1CCN(CCCCOc2cccc(C(C)C)c2)CC1	-18.8	-7.8	33.7*	21.2	-21.4	4.5
CCCCCCN1C[C@H](O)[C@@H](n2cc(C3CC3)nn2)C[C@@H]1c1ccccc1	0.7	0.4	-1.4	-0.2	3.0	0.2
O=C1NC[C@@H](Cc2cccc3ccccc23)N(CC2CCCCC2)C1=O	6.6	1.7	-0.8	-17.4	22.4*	0.6
CCCCNc1c(-c2ccc(SC3CCCCC3)c(OC)c2)nc2ccc(C)cn12	-5.4	4.2	35.3*!	7.9	-8.3	4.0
Cn1c(=O)[nH]c(=O)c2c1nc(SCC(=O)O)n2CCOc1ccccc1	-15.3	-5.9	53.6*	5.2	-7.7	-0.5
CCc1nc2ccc(C(=O)NCCOc3ccc(OC)cc3)cn2c1N(CC)CCOC	4.4	-0.8	-6.4	-11.0	4.1	1.8
CCOC(=O)Nc1ccc2c(c1)N(C(=O)CN(CC)CC)c1ccccc1CC2	-12.3	-26.8	31.9*	3.2	-26.3	-0.8
O=C1C(=O)N(CCN2CCOCC2)C(c2ccc([N+](=O)[O-])cc2)/C1=C(/O)c1ccc2c(c1)OCO2 (stereo not given)	21.7*	-3.0	-2.4	1.1	4.5	2.8
COc1ccc(-n2c(C)cc(/C=C3\SC(=S)N(Cc4ccco4)C3=O)c2C)cc1	0.9	8.0	6.7	8.4	-0.5	1.9
CCOc1c(Br)cc(C(=O)Nc2cccc(S(=O)(=O)N3CCOCC3)c2)cc1OC	0.1	1.9	-23.3	-6.6	1.0	15.9
CC(=O)N1c2ccc(S(=O)(=O)N3CCC(C(=O)N4CCC(C)CC4)CC3)cc2CC1C (stereo not given)	-0.4	-2.3	-0.5	2.6	-0.2	1.6
Cn1ccc2c(-c3ccc(C(=O)O)cc3)cc3c(c21)C1CCC3O1 (stereo not given)	-7.1	-2.9	-10.3	1.3	-1.6	-1.9
CC1(C)N=C(N)N=C(N)N1c1ccccc1	6.6	-6.4	-4.4	-1.2	2.6	0.6
CC(C)(C)N(Cc1ccccc1)C(=O)c1ccc(Br)o1	1.1	-8.6	-4.0	1.6	0.4	-2.2
CCCC1(C(=O)OCC)NC(c2cc(OC)c(OC)c(OC)c2)C2C(=O)N(CC)C(=O)C21 (stereo not given)	34.7*	1.2	-2.7	-4.7	-1.4	1.8
CCN1C(=O)[C@H]2[C@@H](c3ccc(C)cc3)N[C@]3(CCCN(Cc4ccc(Cl)cc4)C3=O)[C@H]2C1=O	7.6	0.1	-10.1	10.2	-0.2	-0.2
COC(=O)c1ccccc1S(=O)(=O)N1CCC(C(=O)NCc2ccco2)CC1	23.4*	0.0	-4.2	1.2	10.9	0.8
CC(C)(C)CN1CCC(Oc2cccc(C(=O)N3CCNC(=O)C3(C)C)c2)CC1	-13.7	-10.7	24.2	30.9*	-10.3	1.0
O=C(NC(NNc1ccc([N+](=O)[O-])cc1)(C(F)(F)F)C(F)(F)F)c1ccc(F)cc1	-9.2	9.2	9.3	28.9*	-16.6	12.7
CN1CCCC(CC2Oc3ccccc3Sc3ccccc32)C1 (stereo not given)	-40.8	-4.6	73.3*	53.7*	-18.0	5.1
O=C(NCCCN1CCOCC1)c1ccc(Sc2ccc(F)cc2)c([N+](=O)[O-])c1	-8.9	-5.5	0.8	-7.0	-1.4	2.7
